Measured values reported in article PMC6430907 (Journal of Veterinary Internal Medicine, 2019).

Test system: dogs with compensated CHF caused by MMVD
Assay: Urine output
Type: in vivo, dog
Summary of the method: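 Crossover design in 7 male dogs with ACVIM stage C CHF from MMVD, treated in fixed order with a 2-week washout. Baseline UOP was measured at the end of a 1-h control period. […] UOP was log-transformed and analysed by linear mixed modelling (REML, least square differences).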

NS(=O)(=O)c1cc(C(=O)O)c(NCc2ccco2)cc1Cl [FRUS, furosemide]
increase in median UOP compared to baseline at maximal effect (1 hour after treatment, median of 7 dogs): 1246%
change in urine output (UOP) from baseline (BNP 5 μg/kg SC, FRUS 2 mg/kg SC, or both, 1, 2, 3 hours, 7 dogs): increased significantly
time after treatment of maximal effect on UOP (furosemide 2 mg/kg SC with or without BNP 5 μg/kg SC): 1 h
